Laboratory results as given in ChEMBL document CHEMBL4028911, “Discovery of a Small-Molecule Bromodomain-Containing Protein 4 (BRD4) Inhibitor That Induces AMP-Activated Protein Kinase-Modulated Autophagy-Associated Cell Death in Breast Cancer” (J Med Chem, 2017).
The source made the active and inactive calls. The rule behind the calls is not given here.

Columns and labels:
MDA-MB-231 [1] = assay: Effect on AKT expression in human MDA-MB-231 cells at 3 uM measured up to 36 hrs by Western blot analysis; assay type: ADME, cell-based; conditions: mda-mb-231, 36 h
Procedure, shortened: (§1)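 MCF-7 (1.5 µM) or MDA-MB-231 (3 µM) cells treated for indicated times. Adherent and floating cells lysed in RIPA with 1 mM PMSF, 4°C for 1 h. Equal protein run on 10-15% SDS-PAGE, transferred to PVDF, blocked with milk or BSA, probed with primary then HRP secondary antibodies, ECL detection; β-actin as loading control.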

[2] = target: T1, Serine/threonine-protein kinase ULK1 (Homo sapiens) (UniProt O75385); assay: Inhibition of recombinant human ULK1 (1 to 649 residues) expressed in baculovirus infected Sf9 cells at 1 to 10^6 nM using MBP as substrate after 60 mins in presence of ATP by ADO-Glo assay
T1 sequence (whole entry): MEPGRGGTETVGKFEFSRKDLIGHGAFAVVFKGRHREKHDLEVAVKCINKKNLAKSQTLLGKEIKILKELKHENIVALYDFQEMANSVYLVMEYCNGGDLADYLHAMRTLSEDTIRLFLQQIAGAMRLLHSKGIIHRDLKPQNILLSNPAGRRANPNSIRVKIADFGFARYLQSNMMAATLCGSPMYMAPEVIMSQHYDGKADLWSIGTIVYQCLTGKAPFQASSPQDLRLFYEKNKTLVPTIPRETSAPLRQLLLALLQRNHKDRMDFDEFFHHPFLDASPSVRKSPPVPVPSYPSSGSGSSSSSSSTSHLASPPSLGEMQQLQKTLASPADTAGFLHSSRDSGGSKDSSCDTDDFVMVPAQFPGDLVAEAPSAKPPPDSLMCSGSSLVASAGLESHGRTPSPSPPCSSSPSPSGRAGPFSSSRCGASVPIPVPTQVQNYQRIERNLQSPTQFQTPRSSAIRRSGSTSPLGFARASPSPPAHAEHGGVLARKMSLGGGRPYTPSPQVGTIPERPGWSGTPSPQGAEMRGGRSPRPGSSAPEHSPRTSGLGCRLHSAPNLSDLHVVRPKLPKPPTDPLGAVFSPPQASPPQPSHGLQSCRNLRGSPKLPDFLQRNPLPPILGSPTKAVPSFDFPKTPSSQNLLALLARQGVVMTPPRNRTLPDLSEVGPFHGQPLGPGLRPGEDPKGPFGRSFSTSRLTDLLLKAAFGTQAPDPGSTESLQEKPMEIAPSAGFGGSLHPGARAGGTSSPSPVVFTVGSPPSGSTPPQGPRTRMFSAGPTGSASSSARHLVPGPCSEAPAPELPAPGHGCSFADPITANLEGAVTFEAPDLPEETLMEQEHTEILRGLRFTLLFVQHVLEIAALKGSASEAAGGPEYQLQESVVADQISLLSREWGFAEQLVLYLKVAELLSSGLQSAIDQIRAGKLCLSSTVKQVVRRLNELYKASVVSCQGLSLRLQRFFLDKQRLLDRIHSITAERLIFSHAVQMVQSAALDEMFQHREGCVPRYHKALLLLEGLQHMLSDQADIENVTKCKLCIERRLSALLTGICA

MCF7 [3] = assay: Inhibition of BRD4 protein expression in human MCF7 cells at 1.5 uM measured up to 36 hrs by Western blot analysis; assay type: functional, cell-based
Procedure, shortened: (§2)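 MCF-7 (1.5 μM) or MDA-MB-231 (3 μM) cells treated for indicated times. Adherent and floating cells lysed in RIPA with 1 mM PMSF. Equal protein run on 10-15% SDS-PAGE, blotted to PVDF, blocked in milk or BSA, HRP/ECL detection. β-actin loading control.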

MDA-MB-231 [4] = assay: Induction of autophagy in human MDA-MB-231 cells assessed as cytoplasmic vacuolization at 3 uM by electron microscopy; assay type: functional, cell-based
Procedure, shortened: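 MCF-7 (1.5 µM) or MDA-MB-231 (3 µM) cells treated for indicated times. Cytoplasmic vacuoles examined by transmission electron microscopy.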

MDA-MB-231 [5] = assay: Induction of autophagy in human MDA-MB-231 cells assessed as downregulation of p62/SQSTM1 expression at 3 uM measured up to 36 hrs by Western blot analysis; assay type: functional, cell-based; procedure, shortened: as §1
[6] = target: T2, Bromodomain-containing protein 4 (Homo sapiens, UniProt O60885); assay: Inhibition of BRD4 in human MDA-MB-231 cells assessed as downregulation of AKT phosphorylation at ser473 at 3 uM measured up to 36 hrs by Western blot analysis; assay type: cell-based; procedure, shortened: as §2
[7] = target: Bromodomain-containing protein 3 (Homo sapiens, UniProt Q15059); assay: Inhibition of recombinant human N-terminal GST-tagged BRD3 bromodomain-2 (306 to 417 residues) expressed in Escherichia coli expression system after 120 mins by TR-FRET assay
Procedure, shortened: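 TR-FRET bromodomain binding. Recombinant BRD domain, BET ligand and test agent in 20 μl assay buffer with 1% DMSO final. Incubated 120 min at room temperature. Blank lacks BET ligand.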

Mus musculus [8] = assay: In vivo inhibition of BRD4 expression in BALB/c mouse xenografted with human MCF7 cells at 100 mg/kg, ig administered once a day for 24 days by Western blot analysis; assay type: functional, organism-based
Procedure, shortened: (§3)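 Tumor tissues excised from MCF-7 or MDA-MB-231 xenograft mice were lysed and analysed by western blot for BRD4, c-Myc, LC3 and cleaved caspase-3.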

Mus musculus [9] = assay: In vivo inhibition of c-Myc expression in BALB/c mouse xenografted with human MCF7 cells at 100 mg/kg, ig administered once a day for 24 days by Western blot analysis; assay type: functional, organism-based; procedure, shortened: as §3
[10] = target: T2, Bromodomain-containing protein 4; assay: Inhibition of BRD4 interaction with AMPK in human MDA-MB-231 cells at 3 uM by co-immunoprecipitation assay; assay type: cell-based
Procedure, shortened: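 Cells lysed in RIPA buffer (40 mM Tris-HCl pH 7.5, 150 mM NaCl, 0.5% NP-40, 5% glycerol, 10 mM NaF, protease inhibitors). Lysates incubated overnight at 4 °C with BRD4 or p53 antibody plus protein A/G beads, washed 3 times, resolved on 10% SDS-PAGE and blotted for AMPKα or p53.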

Homo sapiens = organism: Homo sapiens; assay: Increase in p53 interaction with AMPK in human MCF7 cells at 1.5 uM by co-immunoprecipitation assay; assay type: cell-based
Procedure, shortened: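 Cells left untreated or treated, then lysed in RIPA (40 mM Tris-HCl pH 7.5, 150 mM NaCl, 0.5% NP-40, protease inhibitors, 5% glycerol, 10 mM NaF). Lysates incubated overnight at 4°C with BRD4 or p53 antibodies plus protein A/G beads, washed 3 times, resolved on 10% SDS-PAGE. Blots probed for p53 and AMPKα; inputs checked for BRD4, p53 and AMPKα.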

MCF7 [11] = assay: Induction of autophagy in human MCF7 cells assessed as assessed as cytoplasmic vacuolization; assay type: functional, cell-based
[12] = target: T2, Bromodomain-containing protein 4; assay: Inhibition of BRD4 in human MCF7 cells assessed as reduction in ATG13 protein expression at 1.5 uM up to 36 hrs by Western blot analysis; assay type: cell-based; procedure, shortened: as §2
[13] = target: T2, Bromodomain-containing protein 4; assay: Inhibition of BRD4 in human MCF7 cells assessed as reduction in FIP200 protein expression at 1.5 uM up to 36 hrs by Western blot analysis; assay type: cell-based; procedure, shortened: as §2

Sequence of Bromodomain-containing protein 3 (Q15059 whole entry, the tested form may be a part): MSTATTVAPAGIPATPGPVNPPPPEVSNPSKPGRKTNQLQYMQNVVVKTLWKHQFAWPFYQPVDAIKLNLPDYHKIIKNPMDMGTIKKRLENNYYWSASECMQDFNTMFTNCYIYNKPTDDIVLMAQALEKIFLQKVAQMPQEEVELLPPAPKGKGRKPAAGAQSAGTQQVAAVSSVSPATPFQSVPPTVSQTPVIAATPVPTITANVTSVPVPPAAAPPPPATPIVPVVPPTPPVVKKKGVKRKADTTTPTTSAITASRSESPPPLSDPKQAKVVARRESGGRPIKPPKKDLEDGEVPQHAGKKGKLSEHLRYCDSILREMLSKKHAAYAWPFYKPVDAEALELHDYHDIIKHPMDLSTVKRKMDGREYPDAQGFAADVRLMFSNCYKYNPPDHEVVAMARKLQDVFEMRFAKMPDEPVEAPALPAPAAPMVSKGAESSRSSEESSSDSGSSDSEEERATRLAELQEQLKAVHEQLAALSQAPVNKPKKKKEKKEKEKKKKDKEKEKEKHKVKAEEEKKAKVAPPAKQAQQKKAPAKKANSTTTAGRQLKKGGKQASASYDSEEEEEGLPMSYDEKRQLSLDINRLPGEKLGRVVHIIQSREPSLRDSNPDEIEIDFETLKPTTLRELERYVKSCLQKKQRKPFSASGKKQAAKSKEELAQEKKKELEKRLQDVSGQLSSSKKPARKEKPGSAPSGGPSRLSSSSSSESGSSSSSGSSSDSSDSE

Structure (SMILES): Cc1cc(-c2nc3sc4c(c3c(=O)[nH]2)CCN(C)C4)cc(C)c1O
- Activity (MDA-MB-231 [1]): Non-Toxic
- inhibition [2]: inactive
- inhibition (MCF7 [3]): Active
- Activity (MDA-MB-231 [4]): Active
- Activity (MDA-MB-231 [5]): Active
- inhibition [6]: Active
- IC50 [7]: > 100 µM
- Activity (Mus musculus [8]): Active
- Activity (Mus musculus [9]): Active
- inhibition [10]: Active
- Activity (Homo sapiens): Active
- Activity (MCF7 [11]): Active
- inhibition [12]: Active
- inhibition [13]: Active
